Measurements from ChEMBL document CHEMBL3351839, “Design, synthesis, in silico molecular docking and biological evaluation of novel oxadiazole based thiazolidine-2,4-diones bis-heterocycles as PPAR-γ agonists” (Eur J Med Chem, 2014).
Active and inactive are the calls of the source. No cut-off for these calls is given here.

Assays:
[1] = species on record: Rattus norvegicus; test: Hepatoprotective effect in streptozotocin induced diabetic Albino Wistar rat model assessed as reduction in serum ALT level; type: functional, organism-based
Procedure, shortened: (§1)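 Serum from STZ-diabetic rats (60 mg/kg i.p.) after oral treatment in 0.25% CMC. AST and ALT measured by the Reitman–Frankel method; ALP by the Walter–Schult method with p-nitrophenyl phosphate substrate.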

[2] = species on record: Rattus norvegicus; test: Toxicity in streptozotocin induced diabetic Albino Wistar rat model assessed as induction of centrizonal triad inflammation measured 5 hrs post dose by haematoxylin and eosin staining based microscopy; type: organism-based; conditions: in vivo
[3] = test system: Rattus norvegicus; test: Antidiabetic activity in streptozotocin induced diabetic Albino Wistar rat model assessed as blood glucose level dosed orally at equimolar dose of Pioglitazone by glucose oxidase method; type: functional
Procedure, shortened: (§2)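 STZ 60 mg/kg i.p. (freshly made in 0.1 M citrate buffer pH 4.5) to overnight-fasted rats, 5% glucose to drink overnight; diabetic if blood glucose >250 mg/dL on day 3. […] Mean ± SEM, n=5; one-way ANOVA with Dunnett's t test.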

[4] = species on record: Rattus norvegicus; test: Hepatoprotective effect in streptozotocin induced diabetic Albino Wistar rat model assessed as reduction in serum ALP level; type: functional, organism-based; procedure, shortened: as §1
[5] = species on record: Rattus norvegicus; test: Hepatoprotective effect in streptozotocin induced diabetic Albino Wistar rat model assessed as reduction in serum AST level; type: functional, organism-based; procedure, shortened: as §1
[6] = species on record: Rattus norvegicus; test: Toxicity in streptozotocin induced diabetic Albino Wistar rat model assessed as induction of sinusoidal space dilation measured 5 hrs post dose by haematoxylin and eosin staining based microscopy; type: organism-based; conditions: in vivo
[7] = species on record: Rattus norvegicus; test: Toxicity in streptozotocin induced diabetic Albino Wistar rat model assessed as induction of portal triad inflammation measured 5 hrs post dose by haematoxylin and eosin staining based microscopy; type: organism-based; conditions: in vivo
[8] = test system: Rattus norvegicus; test: Antidiabetic activity in streptozotocin induced diabetic Albino Wistar rat model assessed as blood glucose level at 36 mg/kg, po by glucose oxidase method; type: functional; procedure, shortened: as §2
[9] = test system: Rattus norvegicus; test: Antidiabetic activity in streptozotocin induced diabetic Albino Wistar rat model assessed as reduction in blood glucose level measured 90 mins after insulin dosing by insulin tolerance test; type: functional, organism-based
Procedure, shortened: (§3)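 STZ-diabetic rats (60 mg/kg i.p.; glucose >250 mg/dL on day 3) given compound orally as 0.25% CMC suspension, then oral glucose tolerance and insulin tolerance tests, blood glucose followed over time. Groups: normal control, normal + compound, diabetic control, treated diabetic. Mean ± SEM of five observations; one-way ANOVA, Dunnett's t test.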

[10] = test system: 3T3-L1; test: Increase in PPARgamma gene expression in mouse 3T3L1 cells at 10 uM incubated for 24 hrs by real-time PCR method relative to untreated control; type: functional
Procedure, shortened: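 3T3-L1 cells in DMEM with 10% calf serum, seeded 24 h ahead in 24-well plates, exposed to 10 µM compound 24 h at 37 °C, 5% CO2; DMSO vehicle as negative control. RNA extracted, reverse transcribed, qPCR in triplicate, repeated twice; relative PPAR-γ transcript by Ct method normalised to β-actin.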

[11] = species on record: Rattus norvegicus; test: Antidiabetic activity in streptozotocin induced diabetic Albino Wistar rat model assessed as reduction in blood glucose level by oral glucose tolerance test; type: functional, organism-based; procedure, shortened: as §3
[12] = test system: Rattus norvegicus; test: Toxicity in normal Albino Wistar rat assessed as increase in body weight dosed for 15 days; type: organism-based; conditions: in vivo, 360 h
Procedure, shortened: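 Normal and STZ-diabetic Wistar rats (STZ 60 mg/kg i.p.) dosed orally daily for 15 days in 0.25% CMC suspension; body weight compared with normal and diabetic controls. Mean ± SEM, n=5; one-way ANOVA with Dunnett's t test.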

[13] = molecular target: Voltage-gated inwardly rectifying potassium channel KCNH2 (Homo sapiens, UniProt Q12809); test: Inhibition of human ERG
Chain of Voltage-gated inwardly rectifying potassium channel KCNH2 (Q12809 whole entry): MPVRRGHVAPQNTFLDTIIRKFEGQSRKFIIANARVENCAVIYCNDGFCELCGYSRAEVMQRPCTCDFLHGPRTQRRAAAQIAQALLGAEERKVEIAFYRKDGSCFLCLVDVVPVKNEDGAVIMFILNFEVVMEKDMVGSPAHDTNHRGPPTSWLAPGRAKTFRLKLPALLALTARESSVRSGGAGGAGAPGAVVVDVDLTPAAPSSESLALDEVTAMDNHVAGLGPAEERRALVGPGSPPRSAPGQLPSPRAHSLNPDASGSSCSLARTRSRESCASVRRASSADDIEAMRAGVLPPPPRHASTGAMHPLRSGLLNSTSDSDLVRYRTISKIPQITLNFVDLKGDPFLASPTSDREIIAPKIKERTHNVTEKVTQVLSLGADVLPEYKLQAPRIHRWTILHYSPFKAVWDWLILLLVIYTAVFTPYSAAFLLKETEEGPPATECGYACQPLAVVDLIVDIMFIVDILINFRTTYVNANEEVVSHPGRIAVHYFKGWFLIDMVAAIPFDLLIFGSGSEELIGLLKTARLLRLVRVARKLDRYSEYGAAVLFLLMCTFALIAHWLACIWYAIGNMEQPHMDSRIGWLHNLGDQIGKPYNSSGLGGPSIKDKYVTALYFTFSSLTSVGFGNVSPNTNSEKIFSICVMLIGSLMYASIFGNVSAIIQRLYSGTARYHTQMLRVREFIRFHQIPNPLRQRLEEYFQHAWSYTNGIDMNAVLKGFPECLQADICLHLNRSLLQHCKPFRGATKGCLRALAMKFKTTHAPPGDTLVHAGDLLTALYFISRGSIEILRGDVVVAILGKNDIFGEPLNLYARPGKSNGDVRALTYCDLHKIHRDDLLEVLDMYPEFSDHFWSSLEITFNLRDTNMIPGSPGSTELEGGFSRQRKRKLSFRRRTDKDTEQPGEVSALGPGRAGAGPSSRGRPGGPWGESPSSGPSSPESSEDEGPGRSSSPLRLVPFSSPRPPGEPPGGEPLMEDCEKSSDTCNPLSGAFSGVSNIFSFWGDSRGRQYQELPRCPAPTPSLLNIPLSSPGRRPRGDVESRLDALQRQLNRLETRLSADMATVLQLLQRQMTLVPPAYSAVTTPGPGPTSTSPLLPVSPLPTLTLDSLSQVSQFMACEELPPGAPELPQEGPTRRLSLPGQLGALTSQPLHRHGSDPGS

COc1cc(/C=C2/SC(=O)NC2=O)ccc1OCc1nnc(-c2ccc(Br)cc2)o1
Activity [1]: Active
Activity [2]: Non-toxic
Activity [3]: 135.2 mg/dL
Activity [4]: Active
Activity [5]: Active
Activity [6]: Non-toxic
Activity [7]: Non-toxic

CCc1ccc(CCOc2ccc(CC3SC(=O)NC3=O)cc2)nc1 (stereo not drawn) [PIOGLITAZONE]
Activity [1]: Active
Activity [2]: Toxic
Activity [4]: Active
Activity [5]: Active
Activity [8]: 132 mg/dL
Activity [6]: Toxic
Activity [7]: Non-toxic

O=C1NC(=O)/C(=C\c2ccccc2OCc2nnc(COc3ccc(Cl)cc3Cl)o2)S1
Activity [1]: Active
Activity [9]: Active
fold change (FC) [10]: 2
Activity [2]: Non-toxic
Activity [11]: Active
Activity [3]: 134 mg/dL
Activity [12]: Non-toxic
Activity [4]: Active
Activity [5]: Active
Activity [6]: Non-toxic
Activity [7]: Non-toxic
IC50 [13]: 29 µM

COc1cc(/C=C2/SC(=O)NC2=O)ccc1OCc1nnc(-c2ccccc2)o1
Activity [1]: Active
Activity [2]: Non-toxic
Activity [3]: 139.7 mg/dL
Activity [4]: Active
Activity [5]: Active
Activity [6]: Non-toxic
Activity [7]: Non-toxic

CN(CCOc1ccc(CC2SC(=O)NC2=O)cc1)c1ccccn1 (stereo not drawn) [ROSIGLITAZONE]
fold change (FC) [10]: 1
Activity [8]: 144.2 mg/dL

O=C1NC(=O)/C(=C\c2ccccc2OCc2nnc(-c3ccccc3)o2)S1
Activity [1]: Active
fold change (FC) [10]: 2.1
Activity [2]: Non-toxic
Activity [3]: 139.6 mg/dL
Activity [4]: Active
Activity [5]: Active
Activity [6]: Non-toxic
Activity [7]: Non-toxic
